Data published in ChEMBL document CHEMBL4382192, “Discovery of a potent dual ALK and EGFR T790M inhibitor” (Eur J Med Chem, 2017).

Columns and labels:
[1] = biological target: Interleukin-1 receptor-associated kinase 4 (Homo sapiens) (UniProt Q9NWZ3); assay: Binding affinity to wild-type human partial length IRAK4 (M1 to S460 residues) expressed in mammalian expression system assessed as residual binding level at 1 uM by Kinomescan method relative to control
[2] = biological target: Serine/threonine-protein kinase PAK 6 (Homo sapiens) (UniProt Q9NQU5); assay: Binding affinity to wild-type human partial length PAK6 (N298 to C681 residues) expressed in bacterial expression system assessed as residual binding level at 1 uM by Kinomescan method relative to control
[3] = biological target: Serine/threonine-protein kinase ULK1 (Homo sapiens) (UniProt O75385); assay: Binding affinity to wild-type human partial length ULK1 (M1 to T309 residues) expressed in mammalian expression system assessed as residual binding level at 1 uM by Kinomescan method relative to control
[4] = biological target: Myosin-IIIb (Homo sapiens) (UniProt Q8WXR4); assay: Binding affinity to wild-type human partial length MYO3B (M1 to D357 residues) expressed in bacterial expression system assessed as residual binding level at 1 uM by Kinomescan method relative to control
[5] = biological target: Proto-oncogene tyrosine-protein kinase Src (Homo sapiens) (UniProt P12931); assay: Binding affinity to wild-type human partial length SRC (L240 to L536 residues) expressed in bacterial expression system assessed as residual binding level at 1 uM by Kinomescan method relative to control
[6] = biological target: Casein kinase II subunit alpha' (Homo sapiens) (UniProt P19784); assay: Binding affinity to wild-type human full length CSNK2A2 (M1 to R350 residues) expressed in mammalian expression system assessed as residual binding level at 1 uM by Kinomescan method relative to control
[7] = AUClast in mouse at 2 mg/kg, iv; type: ADME, organism-based; design: dose 2 mg/kg, route intravenous, time 0 - last; settings: in vivo
[8] = biological target: Proto-oncogene tyrosine-protein kinase ROS (Homo sapiens) (UniProt P08922); assay: Binding affinity to wild-type human partial length ROS1 (A1921 to N2240 residues) expressed in bacterial expression system assessed as residual binding level at 1 uM by Kinomescan method relative to control
[9] = biological target: Serine/threonine-protein kinase 32B (Homo sapiens) (UniProt Q9NY57); assay: Binding affinity to wild-type human full length YANK2 (M1 to S414 residues) expressed in bacterial expression system assessed as residual binding level at 1 uM by Kinomescan method relative to control
[10] = biological target: Dual specificity mitogen-activated protein kinase kinase 4 (Homo sapiens) (UniProt P45985); assay: Binding affinity to wild-type human partial length MEK4 (S84 to D399 residues) expressed in mammalian expression system assessed as residual binding level at 1 uM by Kinomescan method relative to control
[11] = system: Tyrosine-protein kinase ABL1 (Homo sapiens), P00519 [Q252H]; assay: Binding affinity to human non-phosphorylated ABL1 Q252H mutant (S229 to K512 residues) expressed in mammalian expression system assessed as residual binding level at 1 uM by Kinomescan method relative to control
Procedure, shortened: (§1)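 Kinome-wide selectivity panel run by the KINOMEscan method, with the test compound at a single concentration of 1 μM. Wild-type and mutant kinases were profiled in the same screen.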

[12] = biological target: Serine/threonine-protein kinase RIO1 (Homo sapiens) (UniProt Q9BRS2); assay: Binding affinity to wild-type human full length RIOK1 (M1 to K568 residues) expressed in bacterial expression system assessed as residual binding level at 1 uM by Kinomescan method relative to control
Procedure, shortened: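 Single-point kinome-wide KINOMEscan binding panel, test compound at 1 μM, run by the provider's standard protocol.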

[13] = biological target: Wee1-like protein kinase (Homo sapiens) (UniProt P30291); assay: Binding affinity to wild-type human partial length WEE1 (M291 to K575 residues) expressed in bacterial expression system assessed as residual binding level at 1 uM by Kinomescan method relative to control
[14] = biological target: Cyclin-dependent kinase 11A (Homo sapiens) (UniProt Q9UQ88); assay: Binding affinity to wild-type human partial length CDC2L2 (D391 to K730 residues) expressed in bacterial expression system assessed as residual binding level at 1 uM by Kinomescan method relative to control
[15] = system: Epidermal growth factor receptor (Homo sapiens), P00533 [UNDEFINED MUTATION]; assay: Binding affinity to human partial length EGFR L747-S752del/P753S mutant expressed in bacterial expression system assessed as residual binding level at 1 uM by Kinomescan method relative to control; procedure, shortened: as §1
[16] = biological target: Dual specificity mitogen-activated protein kinase kinase 5 (Homo sapiens) (UniProt Q13163); assay: Binding affinity to wild-type human partial length MEK5 (L98 to P448 residues) expressed in mammalian expression system assessed as residual binding level at 1 uM by Kinomescan method relative to control
[17] = biological target: Tyrosine-protein kinase Fer (Homo sapiens) (UniProt P16591); assay: Binding affinity to wild-type human partial length FER (S542 to T822 residues) expressed in bacterial expression system assessed as residual binding level at 1 uM by Kinomescan method relative to control
[18] = biological target: Serine/threonine-protein kinase DCLK3 (Homo sapiens) (UniProt Q9C098); assay: Binding affinity to wild-type human partial length DCAMKL3 (E140 to V628 residues) expressed in bacterial expression system assessed as residual binding level at 1 uM by Kinomescan method relative to control
[19] = Drug uptake in mouse plasma at 10 mg/kg, po after 2 hrs; type: ADME, organism-based
[20] = biological target: Rho-associated protein kinase 2 (Homo sapiens) (UniProt O75116); assay: Binding affinity to wild-type human partial length ROCK2 (M1 to T431 residues) expressed in mammalian expression system assessed as residual binding level at 1 uM by Kinomescan method relative to control

C=CC(=O)Nc1cc(Nc2ncc(Cl)c(Nc3ccccc3S(=O)(=O)C(C)C)n2)c(OC)cc1N(C)CCN(C)C
Activity [1]: 96%
Activity [2]: 96%
Activity [3]: 0.3%
Activity [4]: 1.8%
Activity [5]: 34%
Activity [6]: 100%
AUC(0-t) [7]: 1290 ng·h/mL
Activity [8]: 0%
Activity [9]: 2.4%
Activity [10]: 100%
Activity [11]: 1.9%
Activity [12]: 92%
Activity [13]: 94%
Activity [14]: 78%
Activity [15]: 0%
Activity [16]: 28%
Activity [17]: 0%
Activity [18]: 30%
concentration at 2 h [19]: 150 nM
Activity [20]: 96%
